Columns and labels:
Hepatitis C virus [1] = experiment: Antiviral activity against Hepatitis C virus Con1 Bart79I genotype 1b expressing YFP infected in human Huh7.5 cells assessed as time required for reducing viral core level by half at 10 uM by FACS analysis; format: functional, organism-based; conditions: Hepacivirus hominis, subtype 1b Con1 Bart79I, Huh-7, in the assay text read “viral NS5A-YFP level” for “viral core level”
How it was run: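 Huh7.5 cells stably carrying Bart79I-YFP subgenomic replicon (G418 750 mg/ml selection), exposed to compound at 10 µM; cells harvested at 24, 48, 72 h, washed, resuspended in PBS, NS5A-YFP-positive cell percentage read by FACS. T1/2 taken from the time-response curve.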

Hepatitis C virus [2] = experiment: Antiviral activity against Hepatitis C virus Con1 Bart79I genotype 1b expressing YFP infected in human Huh7.5 cells assessed as NS5A S2204I mutant synthesis at 10 uM after 24 hrs by FACS analysis (reference value: 52.2%); format: functional, Hepacivirus hominis, subtype 1b Con1 Bart79I, Huh-7
How it was run: (§1)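 Huh7.5 cells stably carrying Bart79I-YFP subgenomic replicon (G418 selection), treated with DMSO or compound. Dose series over 5 days (120 h), or 10 M with sampling at 24, 48, 72 h. Cells washed, resuspended in PBS, and NS5A-YFP-positive cells counted by FACS. EC50 and T1/2 taken from response curves.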

Hepatitis C virus [3] = experiment: Antiviral activity against Hepatitis C virus Con1 Bart79I genotype 1b expressing YFP infected in human Huh7.5 cells assessed as NS5A S2204I mutant synthesis at 10 uM after 72 hrs by FACS analysis (reference value: 52.2%); format: functional, Hepacivirus hominis, subtype 1b Con1 Bart79I, Huh-7; how it was run: as §1
Hepatitis C virus [4] = experiment: Antiviral activity against Hepatitis C virus JFH-1 J6 genotype 2a infected in human Huh7.5 cells assessed as inhibition of viral RNA replication at 10 uM by real time qRT-PCR analysis; format: functional, organism-based; conditions: Hepacivirus hominis, subtype 2a JFH1 J6, Huh-7, TDE = time-dependent effect
How it was run: (§2)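 J6/JFH1 RNA-transfected Huh7.5 cells held at 10 µM compound for increasing periods; HCV and host GAPDH RNA measured by real-time qRT-PCR. Triplicates, mean ± SD; T1/2 for halving viral RNA from the time-response curve.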

Hepatitis C virus [5] = experiment: Antiviral activity against Hepatitis C virus JFH-1 J6 genotype 2a infected in human Huh7.5 cells assessed as time required for reducing viral RNA level by half at 10 uM by luciferase reporter gene assay; format: functional, organism-based; conditions: Hepacivirus hominis, subtype 2a JFH1 J6, Huh-7
How it was run: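 Rluc-J6/JFH1 RNA-transfected Huh7.5 cells given 10 µM compound; renilla luciferase and cell viability measured at 24, 48, 72 h. T1/2 for halving replication taken from the time-response curve.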

Hepatitis C virus [6] = experiment: Antiviral activity against Hepatitis C virus Con1 Bart79I genotype 1b infected in human Huh7.5 cells assessed as inhibition of NS5A S2204I mutant synthesis after 120 hrs by Western blot analysis; format: functional, organism-based; conditions: subtype 1b Con1 Bart79I
How it was run: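 Bart79I replicon Huh7.5 cells, 1.5×10⁵/well, treated with DMSO or compound. Dose series for 5 days (120 h), or 10 M for 24, 48, 72 h. Lysed in RIPA with protease inhibitors and protein quantified by Bradford. NS5A and β-actin measured by Western blot, with NS5A normalized to β-actin. EC50 and T1/2 taken from response curves.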

Hepatitis C virus [7] = experiment: Antiviral activity against Hepatitis C virus JFH-1 J6 genotype 2a infected in human Huh7.5 cells assessed as time required for reducing viral RNA level by half at 10 uM by real time qRT-PCR analysis; format: functional, organism-based; conditions: Hepacivirus hominis, subtype 2a JFH1 J6, Huh-7; how it was run: as §2
Hepatitis C virus [8] = experiment: Antiviral activity against Hepatitis C virus Con1 Bart79I genotype 1b expressing NS5A S2204I mutant infected in human Huh7.5 cells assessed as inhibition of viral RNA replication after 72 hrs by real time qRT-PCR analysis; format: functional, organism-based; conditions: subtype 1b Con1 Bart79I
How it was run: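 Huh7.5 cells stably carrying Bart79I genotype 1b subgenomic replicon (G418 750 mg/ml selection, 3 weeks), 3×10⁵ cells/well with DMSO or compound. Dose series over 72 h, or 10 M for increasing periods. Viral and host GAPDH RNA measured by real-time qRT-PCR. EC50 and T1/2 taken from response curves of triplicate experiments.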

Hepatitis C virus [9] = experiment: Antiviral activity against Hepatitis C virus JFH-1 J6 genotype 2a infected in human Huh7.5 cells assessed as time required for reducing viral core level by half at 10 uM by Western blot analysis; format: functional, organism-based; conditions: Hepacivirus hominis, subtype 2a JFH1 J6, Huh-7
How it was run: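 J6/JFH1 RNA-transfected Huh7.5 cells on 10 µM compound, lysed at 24, 48, 72 h. HCV core and β-actin probed by Western blot, core intensity normalised to β-actin; T1/2 from the time-response curve.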

Hepatitis C virus [10] = experiment: Antiviral activity against Hepatitis C virus Con1 Bart79I genotype 1b expressing YFP infected in human Huh7.5 cells assessed as NS5A S2204I mutant synthesis at 1 uM after 120 hrs by FACS analysis (reference value: 66%); format: functional, Hepacivirus hominis, subtype 1b Con1 Bart79I, Huh-7; how it was run: as §1
[11] = Ratio of antiviral activity against Hepatitis C virus Con1 Bart79I genotype 1b expressing NS5A S2204I mutant infected in human Huh7.5 cells assessed as time required for reducing viral RNA level by half to antiviral activity against Hepatitis C virus JFH-1 J6 genotype 2a infected in human Huh7.5 cells assessed as time required for reducing viral RNA level by half; format: functional, Huh-7

Structure (SMILES): C/C(=C\c1c[nH]c2ccc(C#N)cc12)C(=O)Nc1ccc(C(C)(C)C)cc1
- T1/2 (Hepatitis C virus [1]): 31.8 h
- Activity (Hepatitis C virus [2]): 32.2%
- Activity (Hepatitis C virus [3]): 0.6%
- inhibition (Hepatitis C virus [4]): tde
- T1/2 (Hepatitis C virus [5]): 16.4 h
- inhibition (Hepatitis C virus [6]; Hepacivirus hominis, Huh-7): Dose-dependent effect
- EC50 (Hepatitis C virus [6]; Huh-7, 120 h): 2.5 µM
- T1/2 (Hepatitis C virus [7]): 17.2 h
- inhibition (Hepatitis C virus [8]; Hepacivirus hominis, Huh-7): Dose-dependent effect
- EC50 (Hepatitis C virus [8]; Huh-7, 72 h): 0.6 µM
- T1/2 (Hepatitis C virus [9]): 19.6 h
- Activity (Hepatitis C virus [10]): 38.4%
- Ratio [11]: 1.8

— ChEMBL document CHEMBL3120069, “Chemical genetics-based discovery of indole derivatives as HCV NS5B polymerase inhibitors” (Eur J Med Chem, 2014)
